Screens: PubChem BioAssay, several laboratories
FN deposition inh = fibronectin deposition inhibition | 0.086% of 350,000 active | AH1F fibroblasts, Alexa488-fibronectin deposition fluorescence, overnight | inhibition, % at 12.6 µM;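 active means mean inhibition across replicates of 30% or more, regardless of how many single replicates reach that level; inconclusive means mean under 30% yet at least half of replicates reach 30%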
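Material – AH1F fibroblast monolayer, labelled fibronectin deposition · Reagent – labelled fibronectin 24 nM · Timing – 1 h adhesion, overnight exposure · Measured by – fluorescence at 485 nm excitation, 525 nm emission · Read-out – inhibition of fibronectin deposition signal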
SR-BI HDL uptake = inhibitors of mouse SR-BI mediated HDL lipid uptake. Q61009. 0.96% of 320,000 active. inhibition, % at 12.5 µM. ldlA[mSR-BI] CHO cells, DiI-HDL uptake fluorescence, 3 h;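 active means mean replicate inhibition of at least 70% and a set share of replicates each scoring 70 or more; inconclusive means meets just one of the two criteria; inactive means fails both criteria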
Target sequence (Q61009 whole entry, looked up): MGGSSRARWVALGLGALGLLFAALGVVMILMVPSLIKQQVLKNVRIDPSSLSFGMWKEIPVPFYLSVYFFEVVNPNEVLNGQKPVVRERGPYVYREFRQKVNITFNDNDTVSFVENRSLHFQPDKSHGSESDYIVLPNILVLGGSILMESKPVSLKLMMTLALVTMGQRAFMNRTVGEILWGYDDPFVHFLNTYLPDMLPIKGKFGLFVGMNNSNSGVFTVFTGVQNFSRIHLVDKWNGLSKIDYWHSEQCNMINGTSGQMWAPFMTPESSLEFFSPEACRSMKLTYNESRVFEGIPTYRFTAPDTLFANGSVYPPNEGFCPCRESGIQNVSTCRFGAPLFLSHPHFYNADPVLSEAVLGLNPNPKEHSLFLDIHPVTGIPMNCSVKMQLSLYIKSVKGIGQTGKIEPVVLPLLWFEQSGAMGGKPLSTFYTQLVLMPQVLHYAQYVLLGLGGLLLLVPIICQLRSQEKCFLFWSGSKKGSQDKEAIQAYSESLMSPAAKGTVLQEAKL
CaV13 FRET inh = Disruptors of the CACNA1D IQ motif to Ca2+-dependent inactivation inhibitor domain association, primary screening, Förster resonance energy transfer in intact living …; AID 743397; inhibition, % at 12.3 µM; HEK cells, CFP/YFP FRET ICDI-IQ, plate reader, 10 min; percent FRET-ratio fall versus neutral wells; 0.098% of 340,000 active;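 active means mean replicate inhibition of at least 30% and at least 1% of replicates passing that level; inconclusive means only one of the two criteria is met; inactive means neither criterion is met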
SR-BI uptake up = SR-BI HDL lipid transfer activation; AID 504775; 0.096% of 320,000 active; CHO ldlA[mSR-BI] cells, DiI-HDL uptake fluorescence, 3 h; 100 = double the neutral-control signal; activation, % at 12.5 µM;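 active means mean replicate activation of at least 60% and every replicate at or above 60%; inconclusive means mean or all-replicate condition met, but not both; inactive means mean below 60% and not all replicates reaching 60%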
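Material: SR-BI-overexpressing, LDLR-lacking CHO cells | Dosing: Single compound concentration, delivered by pin transfer | Probe or stimulus: Labelled HDL, 10 µg/mL | Signal: Bottom-read cell fluorescence after medium removal, ex 550/em 595 nm | Schedule: 3 h, 37 °C | Evaluation: HDL uptake via cellular fluorescence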
Efflux pump inh = inhibitors of Candida antifungal efflux pumps expressed in yeast; S. cerevisiae Candida pump triplex, Nile Red efflux; inhibition, % at 10 µM; 0.44% of 330,000 active; AID 485275;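 active means plate passing quality check with inhibition over a set limit, or well fluorescence over plate mean plus 4 SD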;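 further: Nile Red retained in pooled yeast measured as flow cytometry median fluorescence; higher means more Nile Red kept so more efflux inhibition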
Hits are given with their value; . = inactive; ? = inconclusive; / = not tested or not shown; + = active, no number. Sampled rows, rich in hits. Any-hit rate of the full collection: about 1.2%.

SMILES	FN deposition inh	SR-BI HDL uptake	CaV13 FRET inh	SR-BI uptake up	Efflux pump inh
FC(F)Oc1ccc(NC(=S)NNc2ccnc3cc(Cl)ccc23)cc1	.	95.2	.	.	.
C=CCN(c1ccccc1)S(=O)(=O)c1cccc(C(=O)Nc2ccc(N3CCOCC3)cc2)c1	.	80.2	.	.	/
Cc1cccn2c(=O)c3cc(C(=O)NCCc4ccccc4)c(=N)n(CCCn4ccnc4)c3nc12	/	.	33	.	.
O=C(NNC(=O)c1cc2ccccc2cc1O)Nc1ccc(Br)cc1	.	.	.	/	.
COc1ccc(C(=O)C2CCN(C(=S)NCCc3ccc(OC)c(OC)c3)CC2)cc1	.	.	.	.	.
O=C(COC(=O)C1Cc2ccccc2CN1C(=O)c1ccccc1Cl)Nc1ccc(N2CCOCC2)cc1 (configuration not stated)	/	76	.	.	.
CN(C)c1ccc(-c2nc3ccccc3n2C)cc1	/	.	/	.	.
CC(C)[C@H]1C(=O)N[C@@H](c2ccc3c(c2)OCO3)CC=CC[C@@H](C)Oc2ccccc2C(=O)N1C (mixture of isomers)	.	/	/	/	/
CC(=O)Nc1ccc2c(c1)C(=O)N(C)[C@H]1CC[C@H](CC(=O)Nc3cccc(F)c3)O[C@@H]1CO2	.	/	/	/	/
COCCn1c(SCC(=O)Nc2ccc(NC(=O)c3ccco3)c(OC)c2)nc2ccccc2c1=O	/	73.6	.	.	.
O=C(Cc1cccnc1)N1CC(=O)N2[C@@H](CO)[C@H](c3ccc(C#CC4CCCC4)cc3)[C@@H]2C1	.	/	/	/	/
COc1ccc(NS(=O)(=O)c2ccc(C)c(C(=O)O)c2)cc1	/	.	.	.	.
COc1cccc(C(=O)Nc2ccc3c(c2)C(=O)N(C)C[C@@H](OC)[C@H](C)CN(CC2CC2)[C@@H](C)CO3)c1	.	/	/	/	/
COc1c(CC=C(C)C)cc(C2CC(=O)c3c(O)cc(O)cc3O2)cc1CC=C(C)C (configuration not stated)	/	.	/	.	.
CC(=O)Nc1ccc(NC(=O)c2cc(-c3ccc(C)c(C)c3O)n[nH]2)cc1	.	72.9	.	.	.
O=C1CNC[C@H]2[C@H](c3ccc(C#CC4CCCC4)cc3)[C@H](CO)N12	.	/	/	/	/
Cc1ccc(S(=O)(=O)N[C@@H]2C=C[C@H](CC(=O)NC3CCCCC3)O[C@@H]2CO)cc1	.	/	/	/	/
COc1ccc(C(=O)N=c2sc3c(C)ccc(OC)c3n2C)cc1	.	77.1	.	.	.
COc1ccc(NS(=O)(=O)c2ccc(C)c(C(=O)NNC(=O)c3ccccc3O)c2)cc1	.	97	.	.	.
O=C(NNC(=O)c1ccccc1O)c1ccc(NS(=O)(=O)c2ccc(F)c(F)c2)cc1	.	85	.	.	.
COc1cc(NC(=O)c2ccc3c(c2)OCCO3)ccc1NC(=O)c1ccccc1Cl	/	88.5	/	.	.
O=C(O)c1[nH]c2ccccc2c1C(c1cc(Br)ccc1O)c1c(C(=O)O)[nH]c2ccccc12	.	.	144	.	.
CN(C)CCCNC(=O)C[C@H]1CC[C@H]2[C@@H](COc3ccc(NC(=O)CN(C)C)cc3C(=O)N2C)O1	.	/	/	/	/
COc1ccc(S(=O)(=O)Nc2ccc3c(c2)CC(=O)N([C@H](C)CO)C[C@H](C)[C@@H](CN(C)Cc2ccc(C(=O)O)cc2)O3)cc1	.	/	/	/	/
CC(C)Cc1nnc(NC(=O)CSc2nc(N)cc(=O)[nH]2)s1	+	.	.	.	.
SMILES	FN deposition inh	SR-BI HDL uptake	CaV13 FRET inh	SR-BI uptake up	Efflux pump inh
COc1ccc(-c2sc3ccc(OC)cc3c2-c2ccc(OC)nc2)cc1	.	74.7	.	.	.
O=C(Nc1ccc(N2CCOCC2)c(Cl)c1)c1cc2ccccc2o1	/	84.9	/	.	.
CO[C@@H]1CN(C)C(=O)c2cc(NC(=O)CC(F)(F)F)ccc2OC[C@@H](C)N(C(=O)c2ccccc2F)C[C@@H]1C	.	/	/	/	/
Fc1ccc(-c2cc3nc4c(c(N5CCOCC5)n3n2)CCCC4)cc1	/	76	.	.	.
O=C(O)/C=C/c1ccccc1Oc1ccccc1	/	.	/	.	.
COCCN1C=C(C(=O)OC)C(c2ccc(Cl)cc2)C(C(=O)OC)=C1	.	.	+	.	.
COCC(=O)Nc1ccc2c(c1)C(=O)N(C)[C@H]1CC[C@H](CC(=O)NCCc3ccncc3)O[C@@H]1CO2	.	/	/	/	/
COc1ccccc1NC(=O)c1ccc(NC(=O)CN2CCN(C(=O)c3ccco3)CC2)cc1	.	78.8	.	.	.
Cc1ccn2c(/C=N/OCc3ccc(F)cc3)c(-c3ccc(Cl)cc3)nc2c1	/	.	/	.	.
